biological target: T1, IgG receptor FcRn large subunit p51 (Homo sapiens, UniProt P55899); assay: Inhibition of human IgG binding to soluble human FcRn by ELISA
Procedure, shortened: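 Biotinylated soluble human FcRn immobilized on neutravidin plates, incubated with hIgG (3 nM, constant) and peptide at varying concentrations for 2 h at 37 °C. After washing, bound hIgG detected with peroxidase-conjugated hIgG-specific Fab fragments.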

T1 sequence (P55899 whole entry, the tested form may be a part): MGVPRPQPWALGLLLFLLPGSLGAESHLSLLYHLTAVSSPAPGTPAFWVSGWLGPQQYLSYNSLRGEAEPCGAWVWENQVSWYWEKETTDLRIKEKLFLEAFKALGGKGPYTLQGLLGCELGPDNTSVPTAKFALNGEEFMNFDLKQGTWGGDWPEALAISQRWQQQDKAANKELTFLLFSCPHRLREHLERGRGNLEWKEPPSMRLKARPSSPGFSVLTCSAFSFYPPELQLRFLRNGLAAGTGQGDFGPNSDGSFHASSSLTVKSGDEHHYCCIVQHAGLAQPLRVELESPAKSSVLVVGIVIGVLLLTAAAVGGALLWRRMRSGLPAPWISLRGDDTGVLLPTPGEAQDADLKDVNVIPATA

IC50 [µM]	Compound
87	CC(C)C[C@H](NC(=O)CNC(=O)CNC(=O)[C@H](Cc1ccccc1)NC(=O)[C@H](Cc1cnc[nH]1)NC(=O)CNC(=O)[C@@H](NC(=O)[C@H](CS)NC(=O)[C@H](Cc1ccccc1)NC(=O)[C@@H](N)CCCN=C(N)N)[C@@H](C)O)C(=O)N[C@@H](Cc1ccc(O)cc1)C(=O)N1CCC[C@H]1C(=O)N[C@@H](CS)C(=O)O
40	CC(C)C[C@H](NC(=O)CNC(=O)CNC(=O)[C@H](Cc1ccccc1)NC(=O)[C@H](Cc1cnc[nH]1)NC(=O)CNC(=O)[C@@H](NC(=O)[C@H](CS)NC(=O)[C@H](Cc1ccccc1)NC(=O)[C@H](CCCNC(=N)N)NC(=O)[C@@H](N)CCC(N)=O)[C@@H](C)O)C(=O)N[C@@H](Cc1ccc(O)cc1)C(=O)N1CCC[C@H]1C(=O)N[C@@H](CS)C(=O)N[C@@H](CC(N)=O)C(=O)NCC(=O)N1CCC[C@H]1C(=O)O
67	CC(C)C[C@H](NC(=O)CNC(=O)CNC(=O)[C@H](Cc1ccccc1)NC(=O)[C@H](Cc1cnc[nH]1)NC(=O)CNC(=O)[C@@H](NC(=O)[C@H](CS)NC(=O)[C@@H](N)Cc1ccccc1)[C@@H](C)O)C(=O)N[C@@H](Cc1ccc(O)cc1)C(=O)N1CCC[C@H]1C(=O)N[C@@H](CS)C(=O)N[C@@H](CC(N)=O)C(=O)NCC(=O)N1CCC[C@H]1C(=O)O

biological target: T1, IgG receptor FcRn large subunit p51; assay: Binding affinity to human FcRn at pH 6 by surface plasmon resonance assay
Procedure, shortened: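 Soluble human FcRn coupled to the dextran surface of a CM5 chip; peptide dilutions flowed over the chip. The equilibrium response at each dilution was plotted against concentration and fitted to a steady-state affinity model to give Kd.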

Compound	Kd [nM]
CC(=O)Nc1ccc(C[C@H](NC(=O)[C@H](Cc2cnc[nH]2)NC(=O)CNC(=O)[C@@H](NC(=O)[C@@H](NC(=O)[C@H](Cc2ccccc2)NC(=O)[C@H](CCCN=C(N)N)NC(=O)[C@@H](N)CCC(N)=O)C(C)(C)S)[C@@H](C)O)C(=O)NCC(=O)NCC(=O)N[C@@H](CC(C)C)C(=O)N[C@@H](Cc2ccc(O)cc2)C(=O)N2CCC[C@H]2C(=O)N[C@@H](CS)C(=O)N[C@@H](CC(N)=O)C(=O)NCC(=O)N2CCC[C@H]2C(=O)O)cc1	270000
CC(C)C[C@H](NC(=O)CNC(=O)[C@@H](CC(=O)O)NC(=O)[C@H](Cc1ccccc1)NC(=O)[C@H](Cc1cnc[nH]1)NC(=O)CNC(=O)[C@@H](NC(=O)[C@@H](NC(=O)[C@H](Cc1ccccc1)NC(=O)[C@H](CCCN=C(N)N)NC(=O)[C@@H](N)CCC(N)=O)C(C)(C)S)[C@@H](C)O)C(=O)N[C@@H](Cc1ccc(O)cc1)C(=O)N1CCC[C@H]1C(=O)N[C@@H](CS)C(=O)N[C@@H](CC(N)=O)C(=O)NCC(=O)N1CCC[C@H]1C(=O)O	580
CC(C)C[C@H](NC(=O)CNC(=O)CNC(=O)[C@H](Cc1ccccc1)NC(=O)[C@H](Cc1cnc[nH]1)NC(=O)CNC(=O)[C@@H](NC(=O)[C@H](NC(=O)[C@H](Cc1ccccc1)NC(=O)[C@@H](CCCN=C(N)N)NC(=O)[C@@H](N)CCC(N)=O)C(C)(C)S)[C@@H](C)O)C(=O)N[C@@H](Cc1ccc(O)cc1)C(=O)N1CCC[C@H]1C(=O)N[C@H](CS)C(=O)N[C@@H](CC(N)=O)C(=O)NCC(=O)N1CCC[C@H]1C(=O)O	280
CC(C)C[C@H](NC(=O)CNC(=O)CNC(=O)[C@H](Cc1ccc([N+](=O)[O-])cc1)NC(=O)[C@H](Cc1cnc[nH]1)NC(=O)CNC(=O)[C@@H](NC(=O)[C@@H](NC(=O)[C@H](Cc1ccccc1)NC(=O)[C@H](CCCN=C(N)N)NC(=O)[C@@H](N)CCC(N)=O)C(C)(C)S)[C@@H](C)O)C(=O)N[C@@H](Cc1ccc(O)cc1)C(=O)N1CCC[C@H]1C(=O)N[C@@H](CS)C(=O)N[C@@H](CC(N)=O)C(=O)NCC(=O)N1CCC[C@H]1C(=O)O	84000
CC(C)C[C@H](NC(=O)CNC(=O)CNC(=O)[C@H](Cc1ccccc1)NC(=O)[C@H](Cc1cnc[nH]1)NC(=O)CNC(=O)[C@@H](NC(=O)[C@H](CCN)NC(=O)[C@H](Cc1ccccc1)NC(=O)[C@H](CCCN=C(N)N)NC(=O)[C@@H](N)CCC(N)=O)[C@@H](C)O)C(=O)N[C@@H](Cc1ccc(O)cc1)C(=O)N1CCC[C@H]1C(=O)N[C@@H](CC(=O)O)C(=O)N[C@@H](CC(N)=O)C(=O)NCC(=O)N1CCC[C@H]1C(=O)O	8400
CC(C)C[C@H](NC(=O)CNC(=O)CNC(=O)[C@H](Cc1ccccc1)NC(=O)[C@H](Cc1cnc[nH]1)NC(=O)CNC(=O)[C@@H](NC(=O)[C@H](CS)NC(=O)[C@H](Cc1ccccc1)NC(=O)[C@@H](N)CCCN=C(N)N)[C@@H](C)O)C(=O)N[C@@H](Cc1ccc(O)cc1)C(=O)N1CCC[C@H]1C(=O)N[C@@H](CS)C(=O)O	10000
CC(C)C[C@H](NC(=O)CNC(=O)CNC(=O)[C@H](Cc1ccccc1)NC(=O)[C@H](Cc1cnc[nH]1)NC(=O)CNC(=O)[C@H](NC(=O)[C@H](NC(=O)[C@H](Cc1ccccc1)NC(=O)[C@H](CCCN=C(N)N)NC(=O)[C@@H](N)CCC(N)=O)C(C)(C)S)[C@@H](C)O)C(=O)N[C@@H](Cc1ccc(O)cc1)C(=O)N1CCC[C@H]1C(=O)N[C@H](CS)C(=O)N[C@@H](CC(N)=O)C(=O)NCC(=O)N1CCC[C@H]1C(=O)O	> 250000
CC(C)C[C@H](NC(=O)CNC(=O)CNC(=O)[C@H](Cc1ccccc1)NC(=O)[C@H](Cc1cnc[nH]1)NC(=O)CNC(=O)[C@@H](NC(=O)[C@H](CS)NC(=O)[C@H](Cc1ccccc1)NC(=O)[C@H](CCCNC(=N)N)NC(=O)[C@@H](N)CCC(N)=O)[C@@H](C)O)C(=O)N[C@@H](Cc1ccc(O)cc1)C(=O)N1CCC[C@H]1C(=O)N[C@@H](CS)C(=O)N[C@@H](CC(N)=O)C(=O)NCC(=O)N1CCC[C@H]1C(=O)O	5100
CC(C)C[C@H](NC(=O)[C@@H](Cc1ccccc1)NC(=O)CNC(=O)[C@H](Cc1ccccc1)NC(=O)[C@H](Cc1cnc[nH]1)NC(=O)CNC(=O)[C@@H](NC(=O)[C@@H](NC(=O)[C@H](Cc1ccccc1)NC(=O)[C@H](CCCNC(=N)N)NC(=O)[C@@H](N)CCC(N)=O)C(C)(C)S)[C@@H](C)O)C(=O)N[C@@H](Cc1ccc(O)cc1)C(=O)N1CCC[C@H]1C(=O)N[C@@H](CS)C(=O)N[C@@H](CC(N)=O)C(=O)NCC(=O)N1CCC[C@H]1C(=O)O	1700
CC(C)C[C@H](NC(=O)CNC(=O)CNC(=O)[C@H](Cc1ccc(N)cc1)NC(=O)[C@H](Cc1cnc[nH]1)NC(=O)CNC(=O)[C@@H](NC(=O)[C@@H](NC(=O)[C@H](Cc1ccccc1)NC(=O)[C@H](CCCN=C(N)N)NC(=O)[C@@H](N)CCC(N)=O)C(C)(C)S)[C@@H](C)O)C(=O)N[C@@H](Cc1ccc(O)cc1)C(=O)N1CCC[C@H]1C(=O)N[C@@H](CS)C(=O)N[C@@H](CC(N)=O)C(=O)NCC(=O)N1CCC[C@H]1C(=O)O	1000
CC(C)C[C@H](NC(=O)[C@@H](Cc1ccc(O)cc1)NC(=O)CNC(=O)[C@H](Cc1ccccc1)NC(=O)[C@H](Cc1cnc[nH]1)NC(=O)CNC(=O)[C@@H](NC(=O)[C@@H](NC(=O)[C@H](Cc1ccccc1)NC(=O)[C@H](CCCN=C(N)N)NC(=O)[C@@H](N)CCC(N)=O)C(C)(C)S)[C@@H](C)O)C(=O)N[C@@H](Cc1ccc(O)cc1)C(=O)N1CCC[C@H]1C(=O)N[C@@H](CS)C(=O)N[C@@H](CC(N)=O)C(=O)NCC(=O)N1CCC[C@H]1C(=O)O	1500
CC(C)C[C@H](NC(=O)[C@@H](Cc1cnc[nH]1)NC(=O)CNC(=O)[C@H](Cc1ccccc1)NC(=O)[C@H](Cc1cnc[nH]1)NC(=O)CNC(=O)[C@@H](NC(=O)[C@@H](NC(=O)[C@H](Cc1ccccc1)NC(=O)[C@H](CCCN=C(N)N)NC(=O)[C@@H](N)CCC(N)=O)C(C)(C)S)[C@@H](C)O)C(=O)N[C@@H](Cc1ccc(O)cc1)C(=O)N1CCC[C@H]1C(=O)N[C@@H](CS)C(=O)N[C@@H](CC(N)=O)C(=O)NCC(=O)N1CCC[C@H]1C(=O)O	2000
CC(C)C[C@H](NC(=O)CN(C)C(=O)[C@@H](C)NC(=O)[C@H](Cc1ccccc1)NC(=O)[C@H](Cc1cnc[nH]1)NC(=O)CNC(=O)[C@@H](NC(=O)[C@@H](NC(=O)[C@H](Cc1ccccc1)NC(=O)[C@H](CCCNC(=N)N)NC(=O)[C@@H](N)CCC(N)=O)C(C)(C)S)[C@@H](C)O)C(=O)N[C@@H](Cc1ccc(O)cc1)C(=O)N1CCC[C@H]1C(=O)N[C@@H](CS)C(=O)N[C@@H](CC(N)=O)C(=O)NCC(=O)N1CCC[C@H]1C(=O)O	190
CC(C)C[C@H](NC(=O)[C@@H]1CCCN1C(=O)[C@@H](Cc1ccccc1)NC(=O)[C@H](Cc1ccccc1)NC(=O)[C@H](Cc1cnc[nH]1)NC(=O)CNC(=O)[C@@H](NC(=O)[C@@H](NC(=O)[C@H](Cc1ccccc1)NC(=O)[C@H](CCCNC(=N)N)NC(=O)[C@@H](N)CCC(N)=O)C(C)(C)S)[C@@H](C)O)C(=O)N[C@@H](Cc1ccc(O)cc1)C(=O)N1CCC[C@H]1C(=O)N[C@@H](CS)C(=O)N[C@@H](CC(N)=O)C(=O)NCC(=O)N1CCC[C@H]1C(=O)O	3800

Now from value to molecule:

Kd [nM]	Compound
180000	CC(C)C[C@H](NC(=O)CNC(=O)CNC(=O)[C@H](Cc1ccccc1)NC(=O)[C@H](Cc1cnc[nH]1)NC(=O)CNC(=O)[C@@H](NC(=O)[C@@H](NC(=O)[C@H](Cc1ccccc1)NC(=O)[C@H](CCCNC(=N)N)NC(=O)[C@@H](N)CCC(N)=O)C(C)(C)S)[C@@H](C)O)C(=O)N[C@@H](Cc1ccc([N+](=O)[O-])cc1)C(=O)N1CCC[C@H]1C(=O)N[C@@H](CS)C(=O)N[C@@H](CC(N)=O)C(=O)NCC(=O)N1CCC[C@H]1C(=O)O
990	CC(C)C[C@H](NC(=O)[C@H]1CSC2C[C@@H](NC(=O)[C@H](Cc3ccccc3)NC(=O)[C@H](Cc3cnc[nH]3)NC(=O)CNC(=O)[C@@H](NC(=O)[C@H](NC(=O)[C@H](Cc3ccccc3)NC(=O)[C@@H](N)CCCNC(=N)N)C(C)(C)S)[C@@H](C)O)C(=O)N21)C(=O)N[C@@H](Cc1ccc(O)cc1)C(=O)N1CCC[C@H]1C(=O)N[C@@H](CS)C(=O)O (stereo partly drawn)
200	Cc1ccc(C[C@H](NC(=O)[C@H](Cc2cnc[nH]2)NC(=O)CNC(=O)[C@@H](NC(=O)[C@@H](NC(=O)[C@H](Cc2ccccc2)NC(=O)[C@H](CCCN=C(N)N)NC(=O)[C@@H](N)CCC(N)=O)C(C)(C)S)[C@@H](C)O)C(=O)NCC(=O)NCC(=O)N[C@@H](CC(C)C)C(=O)N[C@@H](Cc2ccc(O)cc2)C(=O)N2CCC[C@H]2C(=O)N[C@@H](CS)C(=O)N[C@@H](CC(N)=O)C(=O)NCC(=O)N2CCC[C@H]2C(=O)O)cc1
490	CC(C)C[C@H](NC(=O)CNC(=O)[C@@H](C)NC(=O)[C@H](Cc1ccccc1)NC(=O)[C@H](Cc1cnc[nH]1)NC(=O)CNC(=O)[C@@H](NC(=O)[C@@H](NC(=O)[C@H](Cc1ccccc1)NC(=O)[C@H](CCCNC(=N)N)NC(=O)[C@@H](N)CCC(N)=O)C(C)(C)S)[C@@H](C)O)C(=O)N[C@@H](Cc1ccc(O)cc1)C(=O)N1CCC[C@H]1C(=O)N[C@@H](CS)C(=O)N[C@@H](CC(N)=O)C(=O)NCC(=O)N1CCC[C@H]1C(=O)O
70000	CC(C)C[C@H](NC(=O)CNC(=O)CNC(=O)[C@H](Cc1c(F)c(F)c(F)c(F)c1F)NC(=O)[C@H](Cc1cnc[nH]1)NC(=O)CNC(=O)[C@@H](NC(=O)[C@@H](NC(=O)[C@H](Cc1ccccc1)NC(=O)[C@H](CCCN=C(N)N)NC(=O)[C@@H](N)CCC(N)=O)C(C)(C)S)[C@@H](C)O)C(=O)N[C@@H](Cc1ccc(O)cc1)C(=O)N1CCC[C@H]1C(=O)N[C@@H](CS)C(=O)N[C@@H](CC(N)=O)C(=O)NCC(=O)N1CCC[C@H]1C(=O)O
11000	CC(C)C[C@H](NC(=O)CNC(=O)CNC(=O)[C@H](Cc1ccccc1)NC(=O)[C@H](Cc1cnc[nH]1)NC(=O)CNC(=O)[C@@H](NC(=O)[C@H](CS)NC(=O)[C@@H](N)Cc1ccccc1)[C@@H](C)O)C(=O)N[C@@H](Cc1ccc(O)cc1)C(=O)N1CCC[C@H]1C(=O)N[C@@H](CS)C(=O)N[C@@H](CC(N)=O)C(=O)NCC(=O)N1CCC[C@H]1C(=O)O

Reference: ChEMBL document CHEMBL1150419, “Structure-activity relationships of a peptide inhibitor of the human FcRn:human IgG interaction” (Bioorg Med Chem, 2008)
